Laboratory results taken from ChEMBL document CHEMBL2086312, “Synthesis and biological evaluation of new 5-benzylated 4-oxo-3,4-dihydro-5H-pyridazino[4,5-b]indoles as PI3Kα inhibitors” (Eur J Med Chem, 2012).

How the values were obtained:
[1] = target: Dual specificity tyrosine-phosphorylation-regulated kinase 1A (Rattus norvegicus, UniProt Q63470); assay: Inhibition of rat recombinant GST-tagged DYRK1A expressed in Escherichia coli using myelin basic protein substrate
[2] = target: Cyclin-dependent kinase 5/CDK5 activator 1 (Homo sapiens, UniProt Q00535); assay: Inhibition of human recombinant CDK5/P25 using myelin basic protein substrate; type: protein-complex assay
Sequence of Cyclin-dependent kinase 5/CDK5 activator 1 (Q00535 whole entry): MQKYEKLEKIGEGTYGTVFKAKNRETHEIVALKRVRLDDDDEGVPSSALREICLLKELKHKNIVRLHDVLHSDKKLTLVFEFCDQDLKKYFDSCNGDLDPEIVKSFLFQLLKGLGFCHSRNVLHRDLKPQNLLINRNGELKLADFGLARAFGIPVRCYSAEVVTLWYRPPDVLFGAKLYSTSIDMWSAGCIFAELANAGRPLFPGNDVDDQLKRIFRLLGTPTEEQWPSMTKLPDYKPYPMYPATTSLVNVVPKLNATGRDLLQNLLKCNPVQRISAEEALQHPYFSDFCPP
Sequence of Cyclin-dependent kinase 5/CDK5 activator 1 (Q15078 whole entry, further chain): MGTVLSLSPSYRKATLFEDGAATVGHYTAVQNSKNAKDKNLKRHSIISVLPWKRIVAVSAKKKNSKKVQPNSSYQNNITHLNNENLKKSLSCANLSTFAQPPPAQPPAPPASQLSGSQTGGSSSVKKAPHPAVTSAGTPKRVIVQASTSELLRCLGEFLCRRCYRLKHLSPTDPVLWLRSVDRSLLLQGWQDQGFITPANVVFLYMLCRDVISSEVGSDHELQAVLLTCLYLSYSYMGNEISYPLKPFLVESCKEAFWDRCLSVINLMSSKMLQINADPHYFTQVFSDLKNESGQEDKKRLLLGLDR

[3] = target: PI3-kinase p110-alpha/p85-alpha (Homo sapiens, UniProt P42336); assay: Inhibition of PI3K p110alpha/p85alpha by fluorescence based immunoassay; type: protein-complex assay
Sequence of PI3-kinase p110-alpha/p85-alpha (P27986 whole entry): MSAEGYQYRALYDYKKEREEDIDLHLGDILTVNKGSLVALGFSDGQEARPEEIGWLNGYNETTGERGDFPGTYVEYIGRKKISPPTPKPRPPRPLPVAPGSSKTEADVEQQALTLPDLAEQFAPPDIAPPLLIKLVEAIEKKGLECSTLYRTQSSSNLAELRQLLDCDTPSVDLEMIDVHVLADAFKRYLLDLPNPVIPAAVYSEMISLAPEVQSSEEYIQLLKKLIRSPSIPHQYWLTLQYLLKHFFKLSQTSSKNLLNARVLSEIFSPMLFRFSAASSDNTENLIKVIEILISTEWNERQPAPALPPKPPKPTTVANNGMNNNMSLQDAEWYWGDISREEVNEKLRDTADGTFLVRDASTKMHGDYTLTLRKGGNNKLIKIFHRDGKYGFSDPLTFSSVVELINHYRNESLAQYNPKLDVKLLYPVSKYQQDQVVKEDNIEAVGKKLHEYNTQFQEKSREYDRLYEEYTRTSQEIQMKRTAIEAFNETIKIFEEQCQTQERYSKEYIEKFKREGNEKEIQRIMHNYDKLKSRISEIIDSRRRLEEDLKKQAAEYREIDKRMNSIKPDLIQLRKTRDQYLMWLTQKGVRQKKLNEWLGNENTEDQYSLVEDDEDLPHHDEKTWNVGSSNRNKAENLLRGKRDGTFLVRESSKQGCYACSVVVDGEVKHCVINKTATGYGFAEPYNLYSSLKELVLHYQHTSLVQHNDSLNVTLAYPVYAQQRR
Sequence of PI3-kinase p110-alpha/p85-alpha (P42336 whole entry): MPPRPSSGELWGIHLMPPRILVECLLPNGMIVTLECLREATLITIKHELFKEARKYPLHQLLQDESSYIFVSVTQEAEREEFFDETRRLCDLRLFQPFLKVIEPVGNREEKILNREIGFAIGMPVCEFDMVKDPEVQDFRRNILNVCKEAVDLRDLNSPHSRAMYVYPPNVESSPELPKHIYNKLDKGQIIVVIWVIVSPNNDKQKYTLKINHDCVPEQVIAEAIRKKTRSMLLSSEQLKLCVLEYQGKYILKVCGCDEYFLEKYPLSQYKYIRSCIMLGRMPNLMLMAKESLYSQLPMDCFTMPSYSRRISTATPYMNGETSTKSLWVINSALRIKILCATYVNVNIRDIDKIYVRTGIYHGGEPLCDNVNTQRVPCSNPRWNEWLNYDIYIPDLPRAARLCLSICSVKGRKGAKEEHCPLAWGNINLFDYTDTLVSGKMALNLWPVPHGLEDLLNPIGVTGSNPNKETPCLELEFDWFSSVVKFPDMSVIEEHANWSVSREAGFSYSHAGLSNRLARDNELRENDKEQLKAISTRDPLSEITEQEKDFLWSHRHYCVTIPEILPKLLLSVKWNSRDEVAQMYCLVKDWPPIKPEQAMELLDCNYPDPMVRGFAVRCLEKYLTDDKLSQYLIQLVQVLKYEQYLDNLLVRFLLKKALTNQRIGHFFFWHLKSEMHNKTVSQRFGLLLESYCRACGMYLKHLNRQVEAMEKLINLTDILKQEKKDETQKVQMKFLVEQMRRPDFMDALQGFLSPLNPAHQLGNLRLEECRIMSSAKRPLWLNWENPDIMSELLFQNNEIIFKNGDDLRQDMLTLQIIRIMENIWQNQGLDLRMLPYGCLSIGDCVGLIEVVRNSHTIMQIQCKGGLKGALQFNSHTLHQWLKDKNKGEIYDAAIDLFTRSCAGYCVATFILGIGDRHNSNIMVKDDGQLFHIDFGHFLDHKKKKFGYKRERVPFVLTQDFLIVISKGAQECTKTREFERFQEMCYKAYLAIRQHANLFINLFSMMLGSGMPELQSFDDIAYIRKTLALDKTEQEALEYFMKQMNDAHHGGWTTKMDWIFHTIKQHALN
Method in brief: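 ADAPTA TR-FRET ADP-detection kinase assay. Detection used 6 nM Eu-anti-ADP antibody, 12 nM Alexa647-ADP tracer and 30 mM EDTA for 30 min. Read-out was excitation 340 nm with 665/615 nm emission ratio, converted to % conversion via an ATP–ADP titration curve.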

[4] = test system: Huh-7; assay: Antiproliferative activity against human HuH7 cells incubated for 48 hrs by […] dye staining based assay; type: functional, cell-based; details: Huh-7, 48 h
Method in brief: (§1)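 After 24 h attachment, they were exposed 48 h to increasing concentrations of 0.1 to 25. Cells were then fixed in cold 90% ethanol/5% acetic acid, nuclei were Hoechst-stained, and nuclei were counted by automated imaging.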

[5] = test system: Caco-2; assay: Antiproliferative activity against human Caco2 cells incubated for 48 hrs by […] dye staining based assay; type: functional, cell-based; details: Caco-2, 48 h; method in brief: as §1
[6] = test system: MDA-MB-231; assay: Antiproliferative activity against human MDA-MB-231 cells incubated for 48 hrs by […] dye staining based assay; type: functional, cell-based; details: MDA-MB-231, 48 h; method in brief: as §1
[7] = test system: HCT-116; assay: Antiproliferative activity against human HCT116 cells incubated for 48 hrs by […] dye staining based assay; type: functional, cell-based; details: HCT-116, 48 h
Method in brief: as §1, with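 “Cells were grown per ECACC recommendations and seeded in triplicate at 2 × 10³ (HCT-116) or 4 × 10³ (other lines) per well. After” for “After”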

[8] = test system: PC-3; assay: Antiproliferative activity against human PC3 cells incubated for 48 hrs by […] dye staining based assay; type: functional, cell-based; details: PC-3, 48 h
Method in brief: as §1, with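 “Cells were grown per ECACC recommendations and seeded in triplicate at 2 × 10³ (HCT-116) or 4 × 10³ (other lines) per well. After” for “After”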

[9] = test system: NCI-H727; assay: Antiproliferative activity against human NCI-H727 cells incubated for 48 hrs by […] dye staining based assay; type: functional, cell-based; details: NCI-H727, 48 h
Method in brief: as §1, with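 “Cells were grown per ECACC recommendations and seeded in triplicate at 2 × 10³ (HCT-116) or 4 × 10³ (other lines) per well. After” for “After”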

[10] = Antiproliferative activity against human Skin fibroblasts incubated for 48 hrs by […] dye staining based assay; details: Skin fibroblast
Method in brief: as §1, with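 “Cells were grown per ECACC recommendations and seeded in triplicate at 2 × 10³ (HCT-116) or 4 × 10³ (other lines) per well. After” for “After”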

[11] = test system: Caco-2; assay: Antiproliferative activity against human Caco2 cells assessed as cell diminution incubated for 48 hrs by […] dye staining based assay; type: functional
Method in brief: as §1, with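 “Cells were grown per ECACC recommendations and seeded in triplicate at 2 × 10³ (HCT-116) or 4 × 10³ (other lines) per well. After” for “After”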

[12] = test system: PC-3; assay: Antiproliferative activity against human PC3 cells assessed as cell diminution incubated for 48 hrs by […] dye staining based assay; type: functional
Method in brief: as §1, with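 “Cells were grown per ECACC recommendations and seeded in triplicate at 2 × 10³ (HCT-116) or 4 × 10³ (other lines) per well. After” for “After”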

[13] = Antiproliferative activity against human Skin fibroblasts assessed as cell diminution incubated for 48 hrs by […] dye staining based assay; details: skin fibroblast
Method in brief: as §1, with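 “Cells were grown per ECACC recommendations and seeded in triplicate at 2 × 10³ (HCT-116) or 4 × 10³ (other lines) per well. After” for “After”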

[14] = target: Phosphatidylinositol 4,5-bisphosphate 3-kinase catalytic subunit gamma isoform (Homo sapiens, UniProt P48736); assay: Inhibition of PI3K p110gamma by fluorescence based immunoassay
Sequence of Phosphatidylinositol 4,5-bisphosphate 3-kinase catalytic subunit gamma isoform (P48736 whole entry, looked up, canonical isoform): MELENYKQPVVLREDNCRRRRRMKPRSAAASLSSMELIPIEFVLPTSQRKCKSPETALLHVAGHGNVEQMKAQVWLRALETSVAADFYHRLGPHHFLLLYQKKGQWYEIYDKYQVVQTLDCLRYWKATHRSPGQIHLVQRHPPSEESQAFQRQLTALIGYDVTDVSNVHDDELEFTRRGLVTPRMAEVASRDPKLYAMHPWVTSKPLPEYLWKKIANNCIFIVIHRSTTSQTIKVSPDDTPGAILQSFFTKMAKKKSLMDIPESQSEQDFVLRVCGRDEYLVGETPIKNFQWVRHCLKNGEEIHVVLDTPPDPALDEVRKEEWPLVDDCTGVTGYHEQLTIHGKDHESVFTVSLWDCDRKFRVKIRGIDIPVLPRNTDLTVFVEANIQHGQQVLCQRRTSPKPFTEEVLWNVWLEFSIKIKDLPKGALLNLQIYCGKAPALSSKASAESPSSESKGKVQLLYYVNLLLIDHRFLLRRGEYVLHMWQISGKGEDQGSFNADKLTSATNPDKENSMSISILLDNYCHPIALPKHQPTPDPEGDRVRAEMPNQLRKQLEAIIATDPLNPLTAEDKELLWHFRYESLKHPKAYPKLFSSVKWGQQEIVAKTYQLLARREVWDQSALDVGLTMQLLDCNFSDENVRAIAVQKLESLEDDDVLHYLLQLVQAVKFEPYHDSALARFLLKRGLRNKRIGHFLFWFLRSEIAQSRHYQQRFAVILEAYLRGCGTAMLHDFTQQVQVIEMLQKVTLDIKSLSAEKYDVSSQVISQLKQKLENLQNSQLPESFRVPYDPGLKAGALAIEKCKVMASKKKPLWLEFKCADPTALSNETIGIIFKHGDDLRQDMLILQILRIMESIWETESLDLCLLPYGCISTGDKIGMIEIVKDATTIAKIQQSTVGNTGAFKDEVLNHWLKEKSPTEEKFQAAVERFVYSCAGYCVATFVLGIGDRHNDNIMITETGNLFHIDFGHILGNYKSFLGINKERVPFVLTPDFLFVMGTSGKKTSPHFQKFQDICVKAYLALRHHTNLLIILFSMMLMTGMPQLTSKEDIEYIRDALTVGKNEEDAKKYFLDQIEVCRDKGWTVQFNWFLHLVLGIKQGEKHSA

[15] = test system: Huh-7; assay: Antiproliferative activity against human HuH7 cells assessed as cell diminution incubated for 48 hrs by […] dye staining based assay; type: functional
Method in brief: as §1, with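 “Cells were grown per ECACC recommendations and seeded in triplicate at 2 × 10³ (HCT-116) or 4 × 10³ (other lines) per well. After” for “After”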

[16] = test system: NCI-H727; assay: Antiproliferative activity against human NCI-H727 cells assessed as cell diminution incubated for 48 hrs by […] dye staining based assay; type: functional
Method in brief: as §1, with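 “Cells were grown per ECACC recommendations and seeded in triplicate at 2 × 10³ (HCT-116) or 4 × 10³ (other lines) per well. After” for “After”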

| IC50 [1] [µM] | IC50 [2] [µM] | IC50 [3] [µM] | IC50 [4] [nM] | IC50 [5] [nM] | IC50 [6] [µM] | IC50 [7] [µM] | IC50 [8] [nM] | IC50 [9] [µM] | IC50 [14] [µM] | SMILES | IC50 [10] [µM] | Activity [11] [%] | Activity [12] [%] | Activity [13] [%] | Activity [15] [%] | Activity [16] [%] |
| --- | --- | --- | --- | --- | --- | --- | --- | --- | --- | --- | --- | --- | --- | --- | --- | --- |
| > 10 | > 10 | 6.3 | 1000 | 2000 | 3 | 2 | 2500 | 3 | – | COc1cccc(Cn2c3ccc(OC)cc3c3c(C)n[nH]c(=O)c32)c1 | 1 | – | – | – | – | – |
| > 10 | > 10 | 1.8 | 1500 | 5000 | 4 | 4 | 2500 | 4 | – | COc1ccc2c(c1)c1c(C)n[nH]c(=O)c1n2Cc1cccc([N+](=O)[O-])c1 | 2 | 50 | 50 | 50 | – | – |
| > 10 | > 10 | 1.9 | 2000 | 2000 | 4 | 2 | 2000 | 3 | > 10 | Cc1n[nH]c(=O)c2c1c1cc(Br)ccc1n2Cc1ccc(C#N)cc1 | 2 | – | – | – | – | – |
| – | – | – | 1500 | 900 | 15 | 1 | 1500 | 3 | – | Oc1cccc(-c2nc(N3CCOCC3)c3oc4ncccc4c3n2)c1 [PI-103] | 1.5 | – | – | 30 | 40 | 30 |
| > 10 | > 10 | 3.3 | 2000 | 3000 | 3 | 5 | 2000 | 4 | – | COc1ccc2c(c1)c1c(C)n[nH]c(=O)c1n2Cc1cccc(C#N)c1 | 5 | – | – | – | – | – |
| > 10 | > 10 | > 10 | 5000 | 2000 | 2 | 5 | 600 | 5 | – | Cc1n[nH]c(=O)c2c1c1cc(F)ccc1n2Cc1ccc([N+](=O)[O-])cc1 | > 25 | – | – | – | – | – |
| > 10 | > 10 | > 10 | 3000 | 2000 | 0.8 | 4 | 700 | 6 | – | Cc1n[nH]c(=O)c2c1c1cc(F)ccc1n2Cc1cccc([N+](=O)[O-])c1 | > 25 | – | – | – | – | – |
| > 10 | > 10 | 0.091 | 2000 | 2000 | 4 | 5 | 2500 | 4 | 0.295 | Cc1n[nH]c(=O)c2c1c1cc(Br)ccc1n2Cc1cccc(C#N)c1 | 4 | – | – | – | – | – |
| 5 | > 10 | > 10 | 3000 | 8000 | 5 | 15 | 7000 | 5 | – | COc1ccc2[nH]c3c(=O)[nH]nc(C)c3c2c1 | 20 | – | – | – | – | – |
| > 10 | > 10 | 5 | 3000 | 2000 | 12 | 6 | 4000 | 6 | – | Cc1n[nH]c(=O)c2c1c1cc(F)ccc1n2Cc1cccc(C#N)c1 | 8 | – | – | – | – | – |
| > 10 | > 10 | 2.9 | 2000 | 6000 | 2 | 4 | 2000 | 2 | – | COc1ccc2c(c1)c1c(C)n[nH]c(=O)c1n2Cc1ccc(C#N)cc1 | 5 | – | 50 | – | – | – |
| > 10 | > 10 | 2.6 | 3000 | 5000 | 2 | 5 | 3000 | 2.5 | – | COc1ccc2c(c1)c1c(C)n[nH]c(=O)c1n2Cc1ccc([N+](=O)[O-])cc1 | 4 | – | – | – | – | – |

The remaining lines, values behind:

| SMILES | IC50 [1] [µM] | IC50 [2] [µM] | IC50 [3] [µM] | IC50 [4] [nM] | IC50 [5] [nM] | IC50 [6] [µM] | IC50 [7] [µM] | IC50 [8] [nM] | IC50 [9] [µM] | IC50 [14] [µM] | IC50 [10] [µM] | Activity [11] [%] | Activity [12] [%] | Activity [13] [%] | Activity [15] [%] | Activity [16] [%] |
| --- | --- | --- | --- | --- | --- | --- | --- | --- | --- | --- | --- | --- | --- | --- | --- | --- |
| CC[C@H](CO)Nc1nc(NCc2ccccc2)c2ncn(C(C)C)c2n1 [SELICICLIB] | – | – | – | – | – | – | 7 | 10000 | 20 | – | > 25 | – | – | – | – | – |
| Cc1n[nH]c(=O)c2[nH]c3ccc(F)cc3c12 | 5.6 | > 10 | > 10 | 1500 | 4000 | 4 | 5 | 3000 | 2 | – | 10 | – | – | – | – | – |
| Cc1n[nH]c(=O)c2c1c1cc(F)ccc1n2Cc1ccc(C#N)cc1 | > 10 | > 10 | > 10 | 3000 | 2000 | 1.5 | 5 | 1000 | 4 | – | > 25 | – | – | – | – | – |
| COc1ccc(Cn2c3ccc(OC)cc3c3c(C)n[nH]c(=O)c32)cc1 | > 10 | > 10 | > 10 | – | – | – | – | – | – | – | – | – | – | – | – | – |
| Cc1n[nH]c(=O)c2[nH]c3ccc(Br)cc3c12 | – | – | – | 1500 | 2000 | 6 | 5 | 3000 | 3 | – | 8 | – | – | – | – | – |
| COc1cccc(Cn2c3ccc(F)cc3c3c(C)n[nH]c(=O)c32)c1 | > 10 | > 10 | > 10 | 1500 | 2000 | 0.9 | 4 | 400 | 2 | – | > 25 | – | – | – | – | – |
| COc1ccc(Cn2c3ccc(F)cc3c3c(C)n[nH]c(=O)c32)cc1 | > 10 | > 10 | 4.2 | 1000 | 2000 | 2 | 2 | 2500 | 3 | – | 5 | – | – | – | – | – |
| COc1cccc(Cn2c3ccc(Br)cc3c3c(C)n[nH]c(=O)c32)c1 | > 10 | > 10 | 1.5 | 2000 | 2000 | 4 | 2 | 2000 | 5 | 2.2 | 3 | – | – | – | – | – |
| Cc1n[nH]c(=O)c2c1c1cc(Br)ccc1n2Cc1ccc([N+](=O)[O-])cc1 | > 10 | > 10 | 6 | 1000 | 2000 | 4 | 2 | 1500 | 1 | > 10 | 2 | – | – | – | – | – |
| Cc1n[nH]c(=O)c2c1c1cc(Br)ccc1n2Cc1cccc([N+](=O)[O-])c1 | > 10 | > 10 | 5.1 | 2000 | 3000 | 5 | 4 | 5000 | 4 | 4.1 | 5 | – | – | – | – | – |
| COc1ccc(Cn2c3ccc(Br)cc3c3c(C)n[nH]c(=O)c32)cc1 | > 10 | > 10 | 1.5 | 1500 | 2000 | 5 | 4 | 2500 | 5 | 5.2 | 4 | – | – | – | – | – |
